# Hits are enriched below; roughly 2.5% of the tested compounds scored in any of these assays.
# UCH37 DUB inh = human UCH37 deubiquitinating enzyme inhibition; inhibition, % (test concentration not listed); purified proteasome/UCH37, Ub-AMC cleavage fluorescence; 330,000 tested, 0.33% active; AID 588478;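 active = mean inhibition over replicate wells above about 20%, limit read from the data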
#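 System: Proteasome-associated human UCH37 deubiquitinase; Input: 0.15 nM proteasome in added enzyme buffer; Also added: Ub-AMC substrate from 1 µM stock; Incubation: 30 min compound-proteasome preincubation then 25 min substrate reaction, room temperature; Detection: fluorescence, ex 355 nm, em 460 nm; Read-out: % inhibition of Ub-AMC cleavage fluorescence; Benchmarks: no-proteasome and no-compound wells.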
# MEKK2 WT-MEK5 = raises or lowers MEK5 binding to wildtype human MEKK2 PB1 domain; Q9Y2U5; bead flow cytometry, Alexa488-MEK5 binding to MEKK2 WT; actives lie on both sides; binding response (% of control), % at 10 µM; 290,000 tested, 1.1% active; in the data active = binding response below about 67% or above about 130%
# MEKK2 mut-MEK5 = signal of MEK5 binding to mutant human MEKK2 PB1 domain; bead flow cytometry, Alexa488-MEK5 binding to MEKK2 mutant; percent response, % at 10 µM; 290,000 tested, 0.35% active; AID 1530; in the data active = percent response above about 24%, passing the limit was not always enough
# MEKK3 PB1 HTS = modulators (inhibitors or enhancers) of MEK5 binding to human MEKK3 PB1 domain | Q99759 | bead-based flow cytometry, Alexa488-MEK5 binding to MEKK3; actives lie on both sides; 0 = blocked by unlabeled MEK5, 100 = vehicle | binding response (% of control), % at 10 µM | 290,000 tested, 1.4% active | AID 1529;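 active = binding response more than 3 SD above or below the average of its plate-row segment, actives on both sides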;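 note: Alexa488 bead fluorescence after subtracting the streptavidin-only scavenger bead signal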
# Target sequence (Q99759 whole entry, looked up, the tested form may be a part): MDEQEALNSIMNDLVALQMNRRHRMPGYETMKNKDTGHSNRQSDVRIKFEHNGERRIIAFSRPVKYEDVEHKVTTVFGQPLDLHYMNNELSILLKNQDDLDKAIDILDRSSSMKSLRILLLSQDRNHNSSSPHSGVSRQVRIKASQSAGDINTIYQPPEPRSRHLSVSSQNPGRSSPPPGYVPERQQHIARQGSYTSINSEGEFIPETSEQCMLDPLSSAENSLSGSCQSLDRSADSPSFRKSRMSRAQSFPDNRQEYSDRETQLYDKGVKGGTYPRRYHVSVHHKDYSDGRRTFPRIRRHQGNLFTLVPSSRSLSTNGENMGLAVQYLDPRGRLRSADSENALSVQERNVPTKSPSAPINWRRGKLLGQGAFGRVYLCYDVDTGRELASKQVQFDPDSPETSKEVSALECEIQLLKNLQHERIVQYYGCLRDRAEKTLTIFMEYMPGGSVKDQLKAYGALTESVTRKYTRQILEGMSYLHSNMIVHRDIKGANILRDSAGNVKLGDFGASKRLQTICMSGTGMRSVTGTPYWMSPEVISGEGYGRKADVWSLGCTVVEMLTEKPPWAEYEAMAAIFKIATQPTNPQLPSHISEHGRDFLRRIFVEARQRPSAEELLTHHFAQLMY
# T cell modulator = T cell immune modulation candidate | 2C CD8+ T cell-vesicle binding, flow cytometry; active compounds read low | response (vesicle binding), % at 7 µM | 330,000 tested, 0.068% active;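 active = response, share of CD8 T cells binding vesicles, and their 90th percentile fluorescence all below set limits, cut at about 80% in these data, passing the limit was not always enough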;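 note: values below 100% mean blocked vesicle binding to the CD8+ T cells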
#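 Benchmarks: naked versus QL9-loaded vesicles / Assay system: purified 2C TCR transgenic mouse naive CD8+ T cells / Technique: high-throughput flow cytometry with anti-B7-1 and anti-CD8 staining / Timing: Cell–vesicle co-incubation 1.5 h at 37 °C, staining 20 min on ice / Read-out: percent CD8+ FL2 mean versus row control / Probe or stimulus: QL9-loaded Drosophila micro-vesicles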
# Rce1 inh = inhibitors of yeast Ras-converting enzyme | Q03530 | yeast membranes, quenched prenylated peptide cleavage fluorescence | calls only | 290,000 tested, 0.27% active | AID 2563;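 active = fall in fluorescence gain of 50% or more versus controls, with final raw signal at or below 3038400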
# MEKK2wt confirm = raises or lowers MEK5 binding to wildtype human MEKK2, retest. shares compounds with MEKK3 PB1 HTS. bead flow cytometry, Alexa488-MEK5 binding to MEKK2 WT; actives lie on both sides. binding response (% of control), % at 10 µM. 5,900 tested, 2.4% active; in the data active = binding response below about 16% or above about 210%; inactive = in between
# MEKK2mut confirm = signal of MEK5 binding to mutant human MEKK2, retest; percent response, % at 10 µM; 5,900 tested, 2% active; shares compounds with MEKK3 PB1 HTS; bead flow cytometry, Alexa488-MEK5 binding to MEKK2 mutant; AID 1893; in the data active = percent response mostly above about 71%, no sharp cut-off; inactive = mostly below about 38%;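 note: higher means compound restores mutant binding toward wildtype level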
# MEKK3-MEK5 inh = MEKK3-MEK5 PB1 inhibition, single concentration confirmation; shares compounds with MEKK3 PB1 HTS; bead flow cytometry, Alexa488-MEK5 binding to MEKK3; active compounds read low; binding response (% of control), % at 10 µM; 5,900 tested, 1.8% active; AID 1894;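 active = binding response below 72% of control, or above a set upper limit, though filed actives all read lower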;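 note: lower values mean stronger disruption of MEK5 binding to MEKK3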
# Numbers stand for hits; 0 = inactive; - = not tested or not shown; [ ] = another dose, or the depositor's remark.
SMILES,UCH37 DUB inh,MEKK2 WT-MEK5,MEKK2 mut-MEK5,MEKK3 PB1 HTS,T cell modulator,Rce1 inh,MEKK2wt confirm,MEKK2mut confirm,MEKK3-MEK5 inh
CN1/C(=C\C(=O)c2cccnc2)C(C)(C)c2ccccc21,0,0,0,147.0,0,0,0,0,0
CN(C(=O)NC(=O)C1=C(N2CCOCC2)/C(=C/c2ccccc2)CC1)S(C)(=O)=O,0,-2.0[inhibitor],0,2.0[inhibitor],0,0,0,0,0
O=C(NC(=S)NCC1CCCO1)c1ccc(Cl)cc1Cl (stereo not drawn),0,0,0,143.0,0,0,0,0,0
COc1ccccc1N1CCN(S(=O)(=O)c2ccc(Cl)s2)CC1,0,-4.0[inhibitor],0,0.0[inhibitor],0,0,0,0,56
O=C(NCCc1c[nH]c2ccccc12)/C(=C\c1cccs1)NC(=O)c1ccccc1,0,0,0,41.0[inhibitor],0,0,0,0,0
NC(=O)NN=Cc1ccccc1OCC(=O)NCc1ccccc1,0,-,-,-,-,-,-,-,-
C(=NNc1nc2ccccc2[nH]1)c1c[nH]c2ccccc12,0,-,-,-,-,-,-,-,-
Cc1ccc(Nc2nc(N)c3ccccc3n2)cc1C,0,138.0,0,0,0,0,0,0,0
Cc1ccc(Cl)cc1NC(C#N)c1ccccc1 (stereo not drawn),0,0,0,129,0,0,0,0,0
Cc1ccc(CSCCNS(C)(=O)=O)cc1,0,0,0,58[inhibitor],0,0,0,0,0
Cc1ccc(-c2cc(C(=O)NN=Cc3c(C)nn(-c4ccccc4)c3C)n[nH]2)s1,0,-,-,-,-,-,-,-,-
COc1ccc(NC(=O)Nc2nnc(-c3ccccc3SCc3ccccc3)s2)cc1,0,0,0,122.0,0,0,0,0,0
COC(=O)c1ccc(CSc2nnc(NC(C)C)s2)o1,0,0,0,71.0[inhibitor],0,0,0,0,0
O=C(NCC1CCCO1)C(c1cccnc1)N(C(=O)Cc1cccs1)c1ccccc1 (stereo not drawn),0,-10[inhibitor],0,-1.0[inhibitor],0,0,0,0,0
CC(C)c1ccc(C2C3CSCC=C3C(C#N)=C(N)C2(C#N)C#N)cc1 (stereo not drawn),-,1.0[inhibitor],0,1.0[inhibitor],0,0,0,0,0
CN(C)c1ccc(C=NNC(=O)c2ccccn2)cc1,0,-,-,-,-,-,-,-,-
NC(N)=N/N=C/c1ccc2cccc(OCc3ccccc3)c2n1,-,148.0,0,0,0,0,2.0[inhibitor],0,2.0
Cc1cc(OC(=O)c2c(F)cc(F)cc2F)nc(C)n1,0,0,0,149,0,0,0,0,0
S=C(NCCc1ccccc1)NN=Cc1cccc(Cl)c1Cl,0,-,-,-,-,-,-,-,-
CCCCCCOC(=O)C[N+](C)(C)CCOC1CC2CCC1(C)C2(C)C (stereo not drawn),0,202.0,0,0,0,0,0,0,0
CC(=O)NCc1cccc(CNC(C)=O)n1,0,0,0,0,0,0,-,-,-
O=c1[nH]c2cc3c(cc2cc1CN(CCO)S(=O)(=O)c1ccccc1)OCCO3,0,0,0,130,0,0,0,0,0
O=C1CCCN1CCCNc1ncnc2c1[nH]c1ccc(Cl)cc12,0,0,0,0,0,0,-,-,-
CCCCc1nnc(NC(=O)CSc2nc(O)c(Cc3ccccc3)c(=O)[nH]2)s1,-,0,0,0,0,0,-,-,-
CNc1nc(-c2c[nH]c3ccccc23)cs1,0,-4.0[inhibitor],0,0,0,0,-5.0[inhibitor],0,0
SMILES,UCH37 DUB inh,MEKK2 WT-MEK5,MEKK2 mut-MEK5,MEKK3 PB1 HTS,T cell modulator,Rce1 inh,MEKK2wt confirm,MEKK2mut confirm,MEKK3-MEK5 inh
CC(=NNc1ncc(Cl)cc1Cl)c1ccccn1,0,-,-,-,-,-,-,-,-
COc1cc(C(C(=O)NC(C)(C)C)N(Cc2ccc3c(c2)OCO3)C(=O)c2cnccn2)cc(OC)c1OC (stereo not drawn),0,0,0,40.0[inhibitor],0,0,0,0,0
C/C=C1\COC(C(=O)NCc2ccccc2)(C(F)(F)F)C=C1C=C1CCCCC1 (stereo not drawn),0,0,0,0,0,0,-,-,-
CCOc1ccccc1C(=O)Nc1ccccc1O,0,0,0,78[inhibitor],0,0,0,0,0
O=C(NC(=S)NCCC1=CCCCC1)c1cncc(Br)c1,0,0,0,152,0,0,0,0,0
CN(C)CCCN(C(=O)c1ccc(Br)s1)c1nc2cc3c(cc2s1)OCO3,0,0,0,0,0,0,-,-,-
CC(C)c1ccc(C=NNC(=O)c2ccccn2)cc1,0,-,-,-,-,-,-,-,-

# High-throughput results: PubChem BioAssay, several laboratories
